Laboratory results from paper PMC4957400 (MedChemComm, 2016).
“Also recorded” adds a separate entry of the source. Numbered stars: 1 amine (or outer) side, 2 acyl side, 3 side chain; on linkers, the order of the positions; unused ones are H or OH. Suc = O=C(CCC(=O)[*:2])[*:1]

Experiments:
[1] = tested on: U87 CXCR4 human glioblastoma cell line stably transfected with CD4 and CXCR4; assay: MTT toxicity assay; type: cell-based; conditions: for toxicity (MTT assay): U87 CXCR4 cells, concentrations up to 100 μM; for cell viability (MTT assay in parallel with second p24 screening): at 40 μM
Method in brief: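 MTT viability read in U87 human glioblastoma cells stably transfected with CD4 and CXCR4, with cells receiving no compound as the control. It was run as a toxicity screen of test peptides and again in parallel with the second p24 ELISA screen of HIV replication.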

[2] = tested on: HIV-1 capsid protein p24 production; type: cell-based; conditions: p24 ELISA; for inhibition of p24 expression: 40 μM; for suppression of HIV replication / inhibition of p24 / inhibition of the production of p24: initial screen; for suppression of HIV replication / inhibition of p24: 100 μM; for inhibition of the production of p24: 10 μM
HIV-1 RRE IIB RNA = assay: Dissociation constants by electrophoretic mobility shift assay; type: binding; conditions: EMSA, average of at least three experiments
wild-type RRE IIB RNA = conditions: EMSA; cited from earlier work

Substance	suppression of HIV replication / inhibition of p24 [2]	Kd (HIV-1 RRE IIB RNA) [nM]	also measured
(KACRKK)2*KLKBBAY [Peptide A6]	greatly suppressed HIV replication; also recorded: complete or virtually complete inhibition of p24	60 ± 10	toxicity (MTT assay) [1]: slight toxicity; also recorded: nearly non-toxic; cell viability (MTT assay in parallel with second p24 screening) [1]: confirmed cell viability; inhibition of p24 expression [2]: approximately 90%
(KKACRK)2*KLKBBAY [Peptide A7]	greatly suppressed HIV replication; also recorded: complete or virtually complete inhibition of p24	70 ± 30	toxicity (MTT assay) [1]: cytotoxicity in a dose-dependent manner; also recorded: moderate toxicity; cell viability (MTT assay in parallel with second p24 screening) [1]: confirmed cell viability; inhibition of p24 expression [2]: approximately 90%; inhibition of the production of p24 [2]: 60%
(KKBBAK)2*LLKY [Peptide A8]		660 ± 90	
(KKK)2*KACRLKY [Peptide A3]	greatly suppressed HIV replication	140 ± 50	
(KKK)2*KLKACRY [Peptide A4]	greatly suppressed HIV replication; also recorded: complete or virtually complete inhibition of p24	20 ± 4	toxicity (MTT assay) [1]: slight toxicity
(KKK)2*LKBBAKBBAY [Peptide A1]	greatly suppressed HIV replication; also recorded: complete or virtually complete inhibition of p24	280 ± 80	
(KKK)2*LKBBALY [Peptide A2]		130 ± 30	
(KKKBBA)2*KLKBBAY [Peptide A9]		120 ± 40	
(KKL)2*KKBBAKBBAY [Peptide A14]		170 ± 50	
(KKL)2*LKKBBAY [Peptide A12]		330 ± 100	
(KLK)2*KKKBBAY [Peptide A11]		1430 ± 870	inhibition of the production of p24 [2]: 40%
(KLK)2*LKKBBAY [Peptide A10]		300 ± 40	
(LLK)2*KKBBAKY [Peptide A13]		210 ± 30	
Suc-TRQARRNRRRRWRERQRAAAAR-NH2 [Rev17]			Kd (wild-type RRE IIB RNA): 100 nM
